Laboratory results taken from ChEMBL document CHEMBL1145421, “Discovery of novel antitumor antimitotic agents that also reverse tumor resistance” (J Med Chem, 2007).
One block for each compound: values may come before it. Active and inactive are the calls of the source. The rule behind the calls is not given here.

Assays:
HCT-116 = assay: Growth inhibition of HCT116 cells; format: functional; conditions: Homo sapiens
MCF7 [1] = assay: Cytotoxicity against human MCF7 cells after 48 hrs by SRB binding assay; format: functional, cell-based; conditions: MCF7, 48 h
Outline: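 Drug-sensitive MCF-7 cells seeded at ~15% confluency and allowed 24 h recovery. Exposed 48 h to graded concentrations. Survival measured by SRB binding as % decrease versus ethanol-vehicle controls, mean of triplicate wells.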

M14 = assay: Growth inhibition of M14 cells; format: functional; conditions: Homo sapiens
CCRF-CEM = assay: Growth inhibition of CCRF-CEM cells; format: functional; conditions: Homo sapiens
COLO 205 = assay: Growth inhibition of COLO205 cells; format: functional; conditions: Homo sapiens
OVCAR-3 = assay: Growth inhibition of OVCAR-3 cells; format: functional; conditions: Homo sapiens
SR = assay: Growth inhibition of SR cells; format: functional; conditions: Homo sapiens
SW-620 = assay: Growth inhibition of SW620 cells; format: functional; conditions: Homo sapiens
A10 [2] = assay: Prevention of paracrystal formation in rat A10 cells at 10 uM; format: functional, cell-based
TK-10 = assay: Growth inhibition of TK10 cells; format: functional; conditions: Homo sapiens
EKVX = assay: Growth inhibition of EKVX cells; format: functional; conditions: Homo sapiens
HT-29 = assay: Growth inhibition of HT29 cells; format: functional; conditions: Homo sapiens
SK-MEL-2 = assay: Growth inhibition of SK-MEL-2 cells; format: functional; conditions: Homo sapiens
[3] = Growth inhibition of Pgp deficient MCF7/VP cells expressing MRP1; format: functional, cell-based; conditions: Homo sapiens
Outline: (§1)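 NCI/ADR (Pgp-overexpressing) or MCF-7/VP (MRP1-expressing, Pgp-negative) cells were seeded at about 15% confluency and allowed to attach for 24 h. They were then exposed for 48 h to varying compound concentrations, limited by solubility, without added vinca drug. Survival was read by sulforhodamine B binding against ethanol solvent controls. Each value is the mean of three equally treated wells.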

U-251 = assay: Growth inhibition of U251 cells; format: functional; conditions: Homo sapiens
SNB-19 = assay: Growth inhibition of SNB19 cells; format: functional; conditions: Homo sapiens
[4] = Cytotoxicity against Pgp overexpressing human NCI/ADR cells after 48 hrs by SRB binding assay; format: functional, cell-based; conditions: NCI/ADR-RES
Outline: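 NCI/ADR (Pgp-overexpressing) cells seeded at ~15% confluency and allowed 24 h to attach. Exposed 48 h to graded concentrations, as solubility allowed, without vinblastine. Survival measured by sulforhodamine B binding as % decrease in SRB binding versus ethanol-vehicle controls, mean of three wells per condition.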

SK-MEL-28 = assay: Growth inhibition of SK-MEL-28 cells; format: functional; conditions: Homo sapiens
OVCAR-4 = assay: Growth inhibition of OVCAR4 cells; format: functional; conditions: Homo sapiens
Hs-578T = assay: Growth inhibition of HS578T cells; format: functional; conditions: Homo sapiens
SN12C = assay: Growth inhibition of SN12C cells; format: functional; conditions: Homo sapiens
NCI-H226 = assay: Growth inhibition of NCI-H226 cells; format: functional; conditions: Homo sapiens
KM12 = assay: Growth inhibition of KM12 cells; format: functional; conditions: Homo sapiens
DU-145 = assay: Growth inhibition of DU145 cells; format: functional; conditions: Homo sapiens
HL-60 [5] = assay: Growth inhibition of HL60 cells; format: functional; conditions: Homo sapiens
SK-OV-3 = assay: Growth inhibition of SKOV3 cells; format: functional; conditions: Homo sapiens
SK-MEL-5 = assay: Growth inhibition of SK-MEL-5 cells; format: functional; conditions: Homo sapiens
HL-60 [6] = assay: Cell cycle arrest in HL60 cells assessed as accumulation in S phase at 6 uM; format: functional, Homo sapiens
Outline: (§2)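 HL-60 cells exposed 24 or 48 h to drug or ethanol vehicle. Nuclei prepared by detergent-trypsin method: citrate/sucrose/DMSO buffer, trypsin, then trypsin inhibitor plus RNase A, then propidium iodide with spermine, 30 min at 4 °C. Filtered, resuspended, DNA content measured by flow cytometry. Percentages given for G0/G1, S and G2/M. Mean ± SEM.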

OVCAR-8 = assay: Growth inhibition of OVCAR8 cells; format: functional; conditions: Homo sapiens
RXF 393 = assay: Growth inhibition of RXF393 cells; format: functional; conditions: Homo sapiens
[7] = Growth inhibition of NCI/ADR cells expressing Pgp/MRP1; format: functional, cell-based; conditions: Homo sapiens, NCI/ADR-RES; outline: as §1
PC-3 = assay: Growth inhibition of PC3 cells; format: functional; conditions: Homo sapiens
MCF7 [8] = assay: Growth inhibition of Pgp deficient MCF7 cells expressing MRP1; format: functional, cell-based; conditions: Homo sapiens; outline: as §1
HCT-15 = assay: Growth inhibition of HCT15 cells; format: functional; conditions: Homo sapiens
Malme-3M = assay: Growth inhibition of MALME-3M cells; format: functional; conditions: Homo sapiens
NIH3T3 = assay: Induction of microtubule loss in NIH/3T3 cells after 24 hrs; format: functional, cell-based; conditions: Mus musculus
MOLT-4 = assay: Growth inhibition of MOLT4 cells; format: functional; conditions: Homo sapiens
HOP-92 = assay: Growth inhibition of HOP92 cells; format: functional; conditions: Homo sapiens
A549 = assay: Growth inhibition of A549 cells; format: functional; conditions: Homo sapiens
NCI-H460 = assay: Growth inhibition of NCI-H460 cells; format: functional; conditions: Homo sapiens
NCI/ADR-RES = assay: Growth inhibition of NCI/ADR-RES cells; format: functional; conditions: Homo sapiens
SNB-75 = assay: Growth inhibition of SNB75 cells; format: functional; conditions: Homo sapiens
HL-60 [9] = assay: Cell cycle arrest in HL60 cells assessed as accumulation in G0/G1 phase at 6 uM; format: functional, Homo sapiens; outline: as §2
MCF7 [10] = assay: Growth inhibition of MCF7 cells; format: functional; conditions: Homo sapiens
A498 = assay: Growth inhibition of A498 cells; format: functional; conditions: Homo sapiens
IGROV-1 = assay: Growth inhibition of IGROV1 cells; format: functional; conditions: Homo sapiens
T47D = assay: Growth inhibition of T47D cells; format: functional; conditions: Homo sapiens
MDA-MB-435 = assay: Growth inhibition of MDA-MB-435 cells; format: functional; conditions: Homo sapiens
Bos taurus = species: Bos taurus; assay: Reduction of bovine brain tubulin polymerization
Outline: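 Bovine brain tubulin was purified by three assembly/disassembly cycles followed by ion exchange. Tubulin at 67 μM (2.5 mg/mL) in 1 M glutamate, pH 6.6, with 4% DMSO was preincubated with compound (2–20 μM) or ethanol for 15 min at 0 °C. Then 0.5 mM GTP was added, samples were warmed to 37 °C, and A340 was followed for about 60 min.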

MCF7 [11] = assay: Induction of microtubule loss in MCF7 cells after 24 hrs; format: functional, cell-based; conditions: Homo sapiens
UACC-257 = assay: Growth inhibition of UACC257 cells; format: functional; conditions: Homo sapiens
OVCAR-5 = assay: Growth inhibition of OVCAR5 cells; format: functional; conditions: Homo sapiens
MDA-MB-231 = assay: Growth inhibition of MDA-MB-231 cells; format: functional; conditions: Homo sapiens
HL-60 [12] = assay: Cell cycle arrest in HL60 cells assessed as accumulation in […] phase at 6 uM; format: functional, Homo sapiens; outline: as §2
A10 [13] = assay: Induction of microtubule loss in rat A10 cells after 24 hrs; format: functional, cell-based
Outline: (§3)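 Rat A-10 smooth muscle cells were grown to near confluency on glass coverslips and treated for 24 h, with ethanol as control. Microtubules were stained by indirect immunofluorescence using monoclonal anti-β-tubulin and a fluorescein-conjugated anti-mouse IgG, then imaged by confocal laser scanning microscopy.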

SF-268 = assay: Growth inhibition of SF268 cells; format: functional; conditions: Homo sapiens
NCI-H23 = assay: Growth inhibition of NCI-H23 cells; format: functional; conditions: Homo sapiens
[14] = Cytotoxicity against human T24 cells after 48 hrs by SRB binding assay; format: cell-based; conditions: T-24, 48 h
UO-31 = assay: Growth inhibition of UO31 cells; format: functional; conditions: Homo sapiens
MCF7 [15] = assay: Effect on Waf1 protein expression in MCF7 cells after 24 hrs; format: functional, cell-based; conditions: Homo sapiens
Outline: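 MCF-7 cells exposed 24 h to the indicated concentrations or ethanol control. Cells lysed and protein levels assessed by Western blot. One of two similar experiments.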

[16] = Growth inhibition of NCI-H322 cells; format: functional; conditions: Homo sapiens
786-0 = assay: Growth inhibition of 786-0 cells; format: functional; conditions: Homo sapiens
ACHN = assay: Growth inhibition of ACHN cells; format: functional; conditions: Homo sapiens
UACC-62 = assay: Growth inhibition of UACC62 cells; format: functional; conditions: Homo sapiens
A10 [17] = assay: Induction of microtubule depolymerization in rat A10 cells at 10 uM; format: functional, cell-based; outline: as §3
K562 = assay: Growth inhibition of K562 cells; format: functional; conditions: Homo sapiens
HCC 2998 = assay: Growth inhibition of HCC2998 cells; format: functional; conditions: Homo sapiens
MDA-N = assay: Growth inhibition of MDA-N cells; format: functional; conditions: Homo sapiens
SF-539 = assay: Growth inhibition of SF539 cells; format: functional; conditions: Homo sapiens
BT-549 = assay: Growth inhibition of BT549 cells; format: functional; conditions: Homo sapiens
SF-295 = assay: Growth inhibition of SF295 cells; format: functional; conditions: Homo sapiens
[18] = Cytotoxicity against MRP1 overexpressing human MCF7/VP cells after 48 hrs by SRB binding assay; format: functional, cell-based
Outline: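 MCF-7/VP (MRP1-expressing, Pgp-negative) cells seeded at ~15% confluency and allowed 24 h to attach. Exposed 48 h to graded concentrations without vincristine. Survival measured by SRB binding versus ethanol controls.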

[19] = Growth inhibition of LOX IMV1 cells; format: functional; conditions: Homo sapiens
CAKI-1 = assay: Growth inhibition of CAKI1 cells; format: functional; conditions: Homo sapiens
NCI-H522 = assay: Growth inhibition of NCI-H522 cells; format: functional; conditions: Homo sapiens
RPMI-8226 = assay: Growth inhibition of RPMI8226 cells; format: functional; conditions: Homo sapiens
NCI/ADR = assay: Inhibition of P-glycoprotein activity assessed as increase in accumulation of [3H]vinblastine in NCI/ADR cells; format: cell-based; conditions: Homo sapiens

GI50 (HCT-116): 286 nM
GI50 (CCRF-CEM): 58 nM
GI50 (COLO 205): 190 nM
GI50 (OVCAR-3): 28.8 nM
GI50 (SW-620): 236 nM
GI50 (HT-29): 281 nM
GI50 (SK-MEL-2): 381 nM
GI50 (U-251): 144 nM
GI50 (SK-MEL-28): > 1000 nM
GI50 (OVCAR-4): 821 nM
GI50 (NCI-H226): 195 nM
GI50 (DU-145): 224 nM
GI50 (HL-60 [5]): 64.7 nM
GI50 (SK-OV-3): 506 nM
GI50 (SK-MEL-5): 61.1 nM
GI50 (OVCAR-8): 364 nM
GI50 (PC-3): 47.9 nM
IC50 (MCF7 [8]): 280 nM
GI50 (HCT-15): 127 nM
GI50 (MOLT-4): 285 nM
GI50 (A549): 173 nM
GI50 (NCI-H460): 162 nM
GI50 (MCF7 [10]): 118 nM
GI50 (T47D): 563 nM
GI50 (MDA-MB-435): 10.1 nM
Activity (Bos taurus): Dose-dependent effect
GI50 (OVCAR-5): > 1000 nM
GI50 (MDA-MB-231): 595 nM
GI50 (NCI-H23): 278 nM
GI50 (786-0): 254 nM
GI50 (ACHN): 728 nM
GI50 (K562): 84.6 nM
GI50 (HCC 2998): 317 nM
GI50 (BT-549): > 1000 nM
GI50 (NCI-H522): 47.7 nM
GI50 (RPMI-8226): 439 nM
SMILES: COc1cc(CCc2cn(Cc3ccccc3)c3nc(N)nc(C)c23)cc(OC)c1OC
IC50 (MCF7 [1]): 300 nM
GI50 (M14): 77 nM
GI50 (SR): 31.4 nM
Activity (A10 [2]): inactive
GI50 (TK-10): 961 nM
GI50 (EKVX): 424 nM
IC50 [3]: 180 nM
GI50 (SNB-19): 273 nM
IC50 [4]: 250 nM
GI50 (Hs-578T): 283 nM
GI50 (SN12C): 537 nM
GI50 (KM12): 194 nM
Activity (HL-60 [6]): 10.3%
GI50 (RXF 393): 134 nM
IC50 [7]: 350 nM
GI50 (Malme-3M): 283 nM
Activity (NIH3T3): Active
GI50 (HOP-92): 467 nM
GI50 (NCI/ADR-RES): 145 nM
GI50 (SNB-75): 358 nM
Activity (HL-60 [9]): 80%
GI50 (A498): 136 nM
GI50 (IGROV-1): 61.1 nM
Activity (MCF7 [11]): Active
GI50 (UACC-257): 80.2 nM
Activity (HL-60 [12]): 9.7%
Activity (A10 [13]): Dose-dependent effect
GI50 (SF-268): 669 nM
IC50 [14]: 280 nM
GI50 (UO-31): 347 nM
Activity (MCF7 [15]): Active
GI50 [16]: 581 nM
GI50 (UACC-62): 39.9 nM
Activity (A10 [17]): Active
GI50 (MDA-N): < 10 nM
GI50 (SF-539): 74.5 nM
GI50 (SF-295): 41.8 nM
IC50 [18]: 250 nM
GI50 [19]: 250 nM
GI50 (CAKI-1): 366 nM

SMILES: COc1ccccc1CCc1cn(Cc2ccccc2)c2nc(N)nc(C)c12
IC50 (MCF7 [1]): 2300 nM
IC50 [4]: 2700 nM
Activity (NCI/ADR): Dose-dependent effect
IC50 [14]: 2500 nM
IC50 [18]: 2600 nM
